Assay results as given in ChEMBL document CHEMBL2440086 (Bioorg Med Chem, 2013).

Key:
Tubulin (Homo sapiens) [1] = target: T1, Tubulin (Homo sapiens) (UniProt P68371+Q9H4B7+P0DPH7+P68366+Q13509+Q71U36+P04350+Q3ZCM7+P07437+P68363+Q9BQE3+Q6PEY2+Q13885+Q9BVA1+Q9BUF5); assay: Displacement of [3H]colchicine from tubulin (unknown origin) at 5 uM after 10 mins by scintillation counting analysis; type: protein-complex assay
Outline: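 Mixtures: 1.0 µM tubulin, 5.0 µM [3H]colchicine, 5% DMSO, inhibitor 5.0 µM, with 1.0 M monosodium glutamate pH 6.6, 0.5 mg/mL BSA, 0.1 M glucose-1-phosphate, 1.0 mM MgCl2, 1.0 mM GTP. 10 min at 37 °C, stopped with ice-cold water, filtered on DEAE-cellulose, scintillation counted. Percent inhibition versus no-inhibitor control.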

SK-OV-3 = assay: Cytotoxicity against human SKOV3 cells after 48 hrs by SRB assay; type: functional; details: SK-OV-3, 48 h
Outline: (§1)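 Cells in 5% FBS/RPMI1640 with 1% gentamicin, plated and grown 24 h, then given serial compound dilutions for 48 h. Fixed with trichloroacetic acid, stained with sulforhodamine B, read by optical density.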

[2] = Inhibition of bovine brain tubulin polymerization after 20 mins by turbidimetric analysis; set-up: species or system Bos taurus
Outline: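 Bovine brain tubulin 10 µM (1 mg/mL) in 0.8 M monosodium glutamate pH 6.6, 4% DMSO, with varying compound, preincubated 15 min at 30 °C. Chilled, GTP added to 0.4 mM, then temperature jumped 0→30 °C. Turbidity followed at 350 nm for 30 min.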

Tubulin (Homo sapiens) [3] = target: T1, Tubulin (Homo sapiens); assay: Displacement of [3H]colchicine from tubulin (unknown origin) at 1 uM after 10 mins by scintillation counting analysis; type: protein-complex assay
Outline: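 Tubulin 1.0 µM incubated 10 min at 37 °C with 5.0 µM [3H]colchicine, 5% (v/v) DMSO and inhibitor at 1.0 µM, in 1.0 M monosodium glutamate pH 6.6, 0.5 mg/mL BSA, 0.1 M glucose-1-phosphate, 1.0 mM MgCl2, 1.0 mM GTP. Stopped with ice-cold water, DEAE-cellulose filter stacks, scintillation counting next day; percent inhibition versus no-inhibitor control.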

DU-145 = assay: Cytotoxicity against human DU145 cells after 48 hrs by SRB assay; type: functional; details: DU-145, 48 h; outline: as §1
NCI-H460 = assay: Cytotoxicity against human NCI-H460 cells after 48 hrs by SRB assay; type: functional; details: NCI-H460, 48 h; outline: as §1

inhibition (Tubulin (Homo sapiens) [1]) [%]	IC50 [2] [µM]	Structure (SMILES)	GI50 (SK-OV-3) [µM]	inhibition (Tubulin (Homo sapiens) [3]) [%]	GI50 (DU-145) [µM]	GI50 (NCI-H460) [µM]
26	3.1	COc1ccc2c(C(=O)c3cc(C(F)(F)F)cc(C(F)(F)F)c3)c(-c3ccc(OC)c(O)c3)[nH]c2c1	1.45	–	3.01	2.86
19	3.7	COc1ccc2c(C(=O)c3cccc(OC(F)(F)F)c3)c(-c3ccc(OC)c(O)c3)[nH]c2c1	0.283	–	2.99	3.57
–	> 20	COc1ccc2c(C(=O)c3ccc(OC(F)(F)F)cc3)c(-c3ccc(OC)c(O)c3)[nH]c2c1	3.05	–	3.21	2.35
26	7.5	COc1ccc2c(C(=O)c3cc(F)c(F)c(F)c3)c(-c3ccc(OC)c(O)c3)[nH]c2c1	19.8	–	10	5.54

More lines, now with the values behind:

Structure (SMILES)	inhibition (Tubulin (Homo sapiens) [1]) [%]	IC50 [2] [µM]	GI50 (SK-OV-3) [µM]	inhibition (Tubulin (Homo sapiens) [3]) [%]	GI50 (DU-145) [µM]	GI50 (NCI-H460) [µM]
COc1ccc(-c2[nH]c3c(O)c(OC)ccc3c2C(=O)c2cc(OC)c(OC)c(OC)c2)cc1	85	1	0.264	51	0.309	0.177
COc1ccc2c(C(=O)c3ccc(F)cc3)c(-c3ccc(OC)c(O)c3)[nH]c2c1	–	> 20	15	–	10	49.6
COc1ccc(/C=C\c2cc(OC)c(OC)c(OC)c2)cc1O [COMBRETASTATIN A4]	–	–	0.00533	–	0.00484	0.00449
COc1ccc2c(C(=O)c3cc([N+](=O)[O-])cc([N+](=O)[O-])c3)c(-c3ccc(OC)c(O)c3)[nH]c2c1	–	> 20	4.35	–	5.52	4.08
COc1ccc2c(C(=O)c3cccc([N+](=O)[O-])c3)c(-c3ccc(OC)c(O)c3)[nH]c2c1	21	19	2.65	–	7.11	15.7
COc1ccc(-c2[nH]c3cc(O)ccc3c2C(=O)c2cc(OC)c(OC)c(OC)c2)cc1O	–	> 20	2.17	–	3.4	2.91
COc1ccc(-c2[nH]c3c(OC)c(OC)ccc3c2C(=O)c2cc(OC)c(OC)c(OC)c2)cc1O	67	1.1	0.0119	31	0.0181	0.992
COc1ccc(-c2[nH]c3cc(OC)c(OC)c(OC)c3c2C(=O)c2cc(OC)c(OC)c(OC)c2)cc1O	–	> 20	25.1	–	28.3	41.8
COc1ccc2c(C(=O)c3ccc([N+](=O)[O-])cc3)c(-c3ccc(OC)c(O)c3)[nH]c2c1	–	> 20	21.1	–	8.16	16.8
